# Data as given in ChEMBL document CHEMBL2417416, “Total synthesis and full histone deacetylase inhibitory profiling of Azumamides A-E as well as β²- epi-Azumamide E and β³-epi-Azumamide E” (J Med Chem, 2013).
# How the values were obtained:
# Histone deacetylase 11 = molecular target: T1, Histone deacetylase 11 (Homo sapiens, UniProt Q96DB2); experiment: Inhibition of recombinant human HDAC11 enzyme using Ac-LeuGlyLys(Ac)-AMC as substrate after 15 to 30 mins
# T1 sequence (Q96DB2 whole entry): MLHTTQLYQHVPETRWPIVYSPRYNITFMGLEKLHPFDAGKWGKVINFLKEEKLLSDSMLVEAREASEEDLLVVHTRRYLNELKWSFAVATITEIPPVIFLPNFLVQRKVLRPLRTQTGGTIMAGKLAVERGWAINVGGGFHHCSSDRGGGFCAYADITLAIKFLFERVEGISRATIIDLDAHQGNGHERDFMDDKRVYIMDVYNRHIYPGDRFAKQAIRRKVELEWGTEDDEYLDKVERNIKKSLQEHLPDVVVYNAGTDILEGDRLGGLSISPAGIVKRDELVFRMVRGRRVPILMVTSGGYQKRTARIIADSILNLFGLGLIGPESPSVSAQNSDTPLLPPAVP
# Histone deacetylase 2 = Histone deacetylase 2 (Homo sapiens, UniProt Q92769); experiment: Inhibition of recombinant human HDAC2 enzyme using flurogenic Ac-LeuGlyLys (Ac)-AMC as substrate after 15 to 30 mins
# Chain of Histone deacetylase 2 (Q92769 whole entry): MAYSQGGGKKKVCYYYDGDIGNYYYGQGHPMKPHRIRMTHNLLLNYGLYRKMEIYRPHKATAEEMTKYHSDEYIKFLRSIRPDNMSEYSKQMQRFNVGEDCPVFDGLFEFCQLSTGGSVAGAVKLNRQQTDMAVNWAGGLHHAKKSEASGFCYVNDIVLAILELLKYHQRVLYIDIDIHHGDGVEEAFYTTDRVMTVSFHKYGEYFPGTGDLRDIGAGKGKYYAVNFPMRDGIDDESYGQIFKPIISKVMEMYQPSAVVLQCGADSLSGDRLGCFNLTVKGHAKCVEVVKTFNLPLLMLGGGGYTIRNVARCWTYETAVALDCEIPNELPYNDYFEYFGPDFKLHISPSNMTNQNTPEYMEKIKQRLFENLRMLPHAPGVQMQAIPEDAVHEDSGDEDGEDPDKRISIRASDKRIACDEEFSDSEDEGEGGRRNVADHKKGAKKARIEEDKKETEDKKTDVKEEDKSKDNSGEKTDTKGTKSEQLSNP
# Histone deacetylase 1 = Histone deacetylase 1 (Homo sapiens, UniProt Q13547); experiment: Inhibition of recombinant human HDAC1 enzyme using flurogenic Ac-LeuGlyLys (Ac)-AMC as substrate after 15 to 30 mins
# Chain of Histone deacetylase 1 (Q13547 whole entry): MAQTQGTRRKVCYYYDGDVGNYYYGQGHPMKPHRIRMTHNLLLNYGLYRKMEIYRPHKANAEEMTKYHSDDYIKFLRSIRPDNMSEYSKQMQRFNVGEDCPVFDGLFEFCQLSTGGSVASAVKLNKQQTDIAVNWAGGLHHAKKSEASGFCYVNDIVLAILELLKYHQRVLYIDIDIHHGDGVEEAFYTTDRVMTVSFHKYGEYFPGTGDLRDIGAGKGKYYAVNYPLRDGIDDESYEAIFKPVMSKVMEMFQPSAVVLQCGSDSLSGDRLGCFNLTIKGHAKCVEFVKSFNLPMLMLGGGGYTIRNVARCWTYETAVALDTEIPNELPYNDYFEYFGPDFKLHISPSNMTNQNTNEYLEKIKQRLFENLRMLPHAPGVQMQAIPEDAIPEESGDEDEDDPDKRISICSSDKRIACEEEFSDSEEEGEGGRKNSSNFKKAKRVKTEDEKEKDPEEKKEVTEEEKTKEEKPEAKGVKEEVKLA
# [1] = molecular target: T2, Polyamine deacetylase HDAC10 (Homo sapiens) (UniProt Q969S8); experiment: Inhibition of recombinant human HDAC10 enzyme using tetrapeptide Ac-ArgThr-Lys(Ac)Lys(Ac)-AMC as substrate at 50 uM after 15 to 30 mins
# T2 sequence (whole entry): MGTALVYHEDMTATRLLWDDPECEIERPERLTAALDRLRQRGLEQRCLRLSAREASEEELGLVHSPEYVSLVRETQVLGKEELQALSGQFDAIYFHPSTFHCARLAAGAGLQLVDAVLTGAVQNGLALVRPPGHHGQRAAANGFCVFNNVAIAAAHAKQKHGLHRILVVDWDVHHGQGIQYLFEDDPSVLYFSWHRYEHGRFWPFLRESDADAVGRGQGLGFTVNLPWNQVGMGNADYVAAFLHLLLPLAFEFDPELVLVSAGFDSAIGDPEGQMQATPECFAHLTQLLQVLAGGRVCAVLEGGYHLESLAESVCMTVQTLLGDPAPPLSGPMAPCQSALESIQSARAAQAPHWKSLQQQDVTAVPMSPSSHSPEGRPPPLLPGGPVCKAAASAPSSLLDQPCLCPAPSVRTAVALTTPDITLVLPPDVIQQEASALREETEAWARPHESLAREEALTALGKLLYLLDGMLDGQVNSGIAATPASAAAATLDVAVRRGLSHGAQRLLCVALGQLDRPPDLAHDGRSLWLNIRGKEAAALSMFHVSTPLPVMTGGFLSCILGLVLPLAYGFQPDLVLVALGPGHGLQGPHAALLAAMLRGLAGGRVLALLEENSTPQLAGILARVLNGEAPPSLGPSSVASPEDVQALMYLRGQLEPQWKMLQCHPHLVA
# Procedure, shortened: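 Recombinant human HDAC10 (500 ng/well) was screened at 50 μM compound, with 100 μM of the Lys(Ac)-Lys(Ac)-AMC tetrapeptide substrate, in Tris-HCl pH 8.0 buffer with NaCl, KCl, MgCl2 and 0.5 mg/mL BSA. Plates were incubated 30 min at 37 °C, then developed with trypsin (0.4 mg/mL) for 15–30 min at room temperature and read at ex 360/em 460 nm. There were at least two assays in duplicate.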
# [2] = molecular target: Histone deacetylase 3/NCoR1 (Homo sapiens, UniProt O15379); experiment: Inhibition of GST-tagged recombinant human HDAC3/NcoR1 enzyme using flurogenic Ac-LeuGlyLys (Ac)-AMC as substrate after 15 to 30 mins; assay type: protein-complex assay
# Chain of Histone deacetylase 3/NCoR1 (O15379 whole entry): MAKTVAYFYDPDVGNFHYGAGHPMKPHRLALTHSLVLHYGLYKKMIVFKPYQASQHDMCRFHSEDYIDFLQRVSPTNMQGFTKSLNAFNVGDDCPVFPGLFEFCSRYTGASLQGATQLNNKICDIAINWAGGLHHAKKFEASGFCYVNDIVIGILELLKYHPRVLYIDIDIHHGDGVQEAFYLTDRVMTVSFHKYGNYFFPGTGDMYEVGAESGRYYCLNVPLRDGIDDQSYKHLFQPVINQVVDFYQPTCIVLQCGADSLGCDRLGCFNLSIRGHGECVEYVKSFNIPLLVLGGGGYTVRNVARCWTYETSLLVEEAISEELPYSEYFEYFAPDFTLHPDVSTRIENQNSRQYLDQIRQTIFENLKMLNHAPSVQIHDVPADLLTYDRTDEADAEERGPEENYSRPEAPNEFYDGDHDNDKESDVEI
# Chain of Histone deacetylase 3/NCoR1 (O75376 whole entry, further chain): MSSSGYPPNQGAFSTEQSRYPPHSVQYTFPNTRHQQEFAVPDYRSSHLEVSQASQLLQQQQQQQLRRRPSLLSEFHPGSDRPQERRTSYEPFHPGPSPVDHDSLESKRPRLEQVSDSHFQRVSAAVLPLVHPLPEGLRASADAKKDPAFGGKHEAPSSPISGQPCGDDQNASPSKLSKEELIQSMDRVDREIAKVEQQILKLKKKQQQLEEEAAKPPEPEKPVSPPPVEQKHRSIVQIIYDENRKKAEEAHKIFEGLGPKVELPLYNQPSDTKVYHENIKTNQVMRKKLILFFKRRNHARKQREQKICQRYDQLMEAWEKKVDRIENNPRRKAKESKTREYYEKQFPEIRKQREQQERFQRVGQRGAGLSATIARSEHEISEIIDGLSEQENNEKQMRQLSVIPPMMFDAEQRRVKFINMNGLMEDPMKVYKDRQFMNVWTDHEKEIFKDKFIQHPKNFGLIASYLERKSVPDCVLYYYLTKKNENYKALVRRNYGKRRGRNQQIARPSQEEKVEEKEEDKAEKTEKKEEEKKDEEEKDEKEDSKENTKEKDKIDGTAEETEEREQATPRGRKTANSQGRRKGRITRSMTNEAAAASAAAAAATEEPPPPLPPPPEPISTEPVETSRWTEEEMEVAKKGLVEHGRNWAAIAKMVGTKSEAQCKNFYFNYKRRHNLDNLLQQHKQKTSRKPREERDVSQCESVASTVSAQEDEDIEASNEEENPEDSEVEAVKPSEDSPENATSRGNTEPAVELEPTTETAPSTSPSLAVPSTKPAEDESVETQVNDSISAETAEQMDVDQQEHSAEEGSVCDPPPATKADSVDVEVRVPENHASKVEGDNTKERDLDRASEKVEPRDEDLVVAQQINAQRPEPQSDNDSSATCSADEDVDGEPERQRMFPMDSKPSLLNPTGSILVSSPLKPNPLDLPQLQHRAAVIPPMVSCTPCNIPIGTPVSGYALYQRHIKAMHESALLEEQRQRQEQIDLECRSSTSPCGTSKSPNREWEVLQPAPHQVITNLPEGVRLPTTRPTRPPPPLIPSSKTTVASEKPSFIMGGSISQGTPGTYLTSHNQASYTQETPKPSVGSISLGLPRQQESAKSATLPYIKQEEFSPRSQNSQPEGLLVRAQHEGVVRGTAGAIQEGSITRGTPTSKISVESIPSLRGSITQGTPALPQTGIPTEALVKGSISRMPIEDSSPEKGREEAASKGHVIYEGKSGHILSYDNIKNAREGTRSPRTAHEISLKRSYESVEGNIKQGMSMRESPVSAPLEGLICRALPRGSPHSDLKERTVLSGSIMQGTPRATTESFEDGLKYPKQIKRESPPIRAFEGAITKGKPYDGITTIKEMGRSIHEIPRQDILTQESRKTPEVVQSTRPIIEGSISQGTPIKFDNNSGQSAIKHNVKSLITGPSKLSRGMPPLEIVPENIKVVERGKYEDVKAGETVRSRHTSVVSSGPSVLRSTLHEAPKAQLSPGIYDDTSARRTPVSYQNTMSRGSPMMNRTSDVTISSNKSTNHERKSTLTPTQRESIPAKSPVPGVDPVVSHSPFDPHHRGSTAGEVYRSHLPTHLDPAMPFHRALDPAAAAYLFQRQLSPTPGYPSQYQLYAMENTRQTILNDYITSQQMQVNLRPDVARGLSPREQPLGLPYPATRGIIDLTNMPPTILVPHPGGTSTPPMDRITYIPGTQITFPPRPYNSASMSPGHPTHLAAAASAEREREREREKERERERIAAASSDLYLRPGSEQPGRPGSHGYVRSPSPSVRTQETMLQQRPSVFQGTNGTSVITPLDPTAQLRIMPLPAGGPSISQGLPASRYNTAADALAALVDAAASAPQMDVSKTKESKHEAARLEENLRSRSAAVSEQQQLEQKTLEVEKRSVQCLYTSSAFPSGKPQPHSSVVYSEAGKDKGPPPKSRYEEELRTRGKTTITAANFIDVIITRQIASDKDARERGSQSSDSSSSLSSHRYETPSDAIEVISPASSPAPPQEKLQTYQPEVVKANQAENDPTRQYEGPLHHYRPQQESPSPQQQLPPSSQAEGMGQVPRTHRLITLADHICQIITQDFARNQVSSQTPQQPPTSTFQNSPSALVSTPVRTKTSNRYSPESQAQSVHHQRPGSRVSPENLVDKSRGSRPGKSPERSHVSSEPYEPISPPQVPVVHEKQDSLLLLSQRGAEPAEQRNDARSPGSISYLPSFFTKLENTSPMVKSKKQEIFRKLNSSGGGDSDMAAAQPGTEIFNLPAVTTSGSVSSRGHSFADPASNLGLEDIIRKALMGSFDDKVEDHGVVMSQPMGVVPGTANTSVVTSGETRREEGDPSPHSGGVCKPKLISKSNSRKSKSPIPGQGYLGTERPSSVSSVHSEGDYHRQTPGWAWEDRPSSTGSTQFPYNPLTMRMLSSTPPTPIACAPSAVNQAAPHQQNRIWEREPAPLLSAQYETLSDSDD
# Histone deacetylase 8 = molecular target: T3, Histone deacetylase 8 (Homo sapiens, UniProt Q9BY41); experiment: Inhibition of recombinant human HDAC8 enzyme using Ac-LeuGlyLys (tfa)-AMC as substrate after 15 to 30 mins
# T3 sequence (Q9BY41 whole entry): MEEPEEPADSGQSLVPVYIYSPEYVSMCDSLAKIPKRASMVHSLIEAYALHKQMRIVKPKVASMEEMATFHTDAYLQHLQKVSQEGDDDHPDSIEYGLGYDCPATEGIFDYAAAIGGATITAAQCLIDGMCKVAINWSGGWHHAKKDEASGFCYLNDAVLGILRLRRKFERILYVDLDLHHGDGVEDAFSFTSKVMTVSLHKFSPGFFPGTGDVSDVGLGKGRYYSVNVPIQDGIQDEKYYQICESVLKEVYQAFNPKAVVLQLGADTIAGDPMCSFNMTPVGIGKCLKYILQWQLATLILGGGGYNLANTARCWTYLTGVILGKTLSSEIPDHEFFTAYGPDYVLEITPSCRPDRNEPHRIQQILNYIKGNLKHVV
# [3] = molecular target: T4, Protein deacetylase HDAC6 (Homo sapiens) (UniProt Q9UBN7); experiment: Inhibition of recombinant human HDAC6 enzyme using flurogenic Ac-LeuGlyLys (Ac)-AMC as substrate at 50 uM after 15 to 30 mins
# T4 sequence (whole entry): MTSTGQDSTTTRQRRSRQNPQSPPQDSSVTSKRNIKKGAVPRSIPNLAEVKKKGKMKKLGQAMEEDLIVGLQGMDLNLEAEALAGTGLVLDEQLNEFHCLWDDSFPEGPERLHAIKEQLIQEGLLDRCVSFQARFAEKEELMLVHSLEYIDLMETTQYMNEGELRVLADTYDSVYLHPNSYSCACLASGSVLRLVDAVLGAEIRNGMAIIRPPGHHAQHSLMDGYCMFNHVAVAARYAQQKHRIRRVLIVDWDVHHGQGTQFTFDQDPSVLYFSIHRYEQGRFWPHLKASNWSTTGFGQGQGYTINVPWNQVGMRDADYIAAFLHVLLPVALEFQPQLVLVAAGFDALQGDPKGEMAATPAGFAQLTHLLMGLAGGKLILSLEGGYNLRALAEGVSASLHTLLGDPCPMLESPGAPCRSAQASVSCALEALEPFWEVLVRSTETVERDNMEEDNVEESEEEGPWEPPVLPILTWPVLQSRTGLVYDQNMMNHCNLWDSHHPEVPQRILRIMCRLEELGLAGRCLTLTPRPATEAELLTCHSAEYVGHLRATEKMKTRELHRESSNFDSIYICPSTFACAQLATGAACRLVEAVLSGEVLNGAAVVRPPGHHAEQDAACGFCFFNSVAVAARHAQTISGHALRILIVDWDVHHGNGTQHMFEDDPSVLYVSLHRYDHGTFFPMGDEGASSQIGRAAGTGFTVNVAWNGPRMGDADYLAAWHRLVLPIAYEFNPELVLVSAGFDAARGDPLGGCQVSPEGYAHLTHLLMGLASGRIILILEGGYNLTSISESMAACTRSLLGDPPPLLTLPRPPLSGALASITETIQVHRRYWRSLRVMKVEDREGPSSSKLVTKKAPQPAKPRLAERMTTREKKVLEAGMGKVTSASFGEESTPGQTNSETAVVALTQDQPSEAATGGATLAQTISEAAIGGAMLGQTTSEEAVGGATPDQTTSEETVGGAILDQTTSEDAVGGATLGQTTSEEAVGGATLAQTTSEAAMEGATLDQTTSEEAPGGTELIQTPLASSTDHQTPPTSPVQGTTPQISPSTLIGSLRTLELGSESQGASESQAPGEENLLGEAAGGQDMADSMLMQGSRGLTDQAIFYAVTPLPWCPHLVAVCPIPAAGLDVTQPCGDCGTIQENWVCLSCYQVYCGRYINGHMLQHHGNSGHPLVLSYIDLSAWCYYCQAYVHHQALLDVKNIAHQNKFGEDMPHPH
# Procedure, shortened: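 The single-point screen used HDAC6 at 60 ng/well, 50 μM compound and 80 μM Ac-Leu-Gly-Lys(Ac)-AMC in pH 8.0 Tris buffer with 0.5 mg/mL BSA, incubated 30 min at 37 °C. Trypsin (0.4 mg/mL) was added for 15–30 min at room temperature, and fluorescence was read at 360/460 nm. Each result came from two or more assays run in duplicate.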
# [4] = molecular target: T5, Histone deacetylase 11 (Homo sapiens) (UniProt Q96DB2); experiment: Inhibition of recombinant human HDAC11 enzyme using Ac-LeuGlyLys(Ac)-AMC as substrate at 50 uM after 15 to 30 mins
# T5 sequence (whole entry): T1 sequence (Q96DB2 whole entry)
# Procedure, shortened: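 HDAC11 (500 ng/well) was tested at a single 50 μM peptide concentration with 80 μM Ac-Leu-Gly-Lys(Ac)-AMC in Tris-HCl pH 8.0 buffer containing BSA, for 30 min at 37 °C. Trypsin development (0.4 mg/mL, 15–30 min, room temperature) released AMC, read at ex 360/em 460 nm. […] There were at least two assays in duplicate.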
# [5] = molecular target: Histone deacetylase 3/NCoR1 (Homo sapiens) (UniProt O15379+O75376); details: 50 uM
# [6] = molecular target: T6, Histone deacetylase 8 (Homo sapiens) (UniProt Q9BY41); experiment: Inhibition of recombinant human HDAC8 enzyme using Ac-LeuGlyLys (tfa)-AMC as substrate at 50 uM after 15 to 30 mins
# T6 sequence (whole entry): T3 sequence (Q9BY41 whole entry)
# Procedure, shortened: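 HDAC8 (5 ng/well) was incubated 30 min at 37 °C with 50 μM compound and 400 μM trifluoroacetylated substrate Ac-Leu-Gly-Lys(Tfa)-AMC in Tris-HCl pH 8.0 buffer with NaCl, KCl, MgCl2 and BSA. Trypsin (0.4 mg/mL) development ran 15–30 min at room temperature, with a 360/460 nm read-out. There were at least two separate duplicate assays.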
# [7] = molecular target: T7, Protein deacetylase HDAC6 (Homo sapiens, UniProt Q9UBN7); experiment: Inhibition of recombinant human HDAC6 enzyme using flurogenic Ac-LeuGlyLys (Ac)-AMC as substrate after 15 to 30 mins
# T7 sequence (Q9UBN7 whole entry): T4 sequence (whole entry)
# [8] = molecular target: T8, Polyamine deacetylase HDAC10 (Homo sapiens, UniProt Q969S8); experiment: Inhibition of recombinant human HDAC10 enzyme using tetrapeptide Ac-ArgThr-Lys(Ac)Lys(Ac)-AMC as substrate after 15 to 30 mins
# T8 sequence (Q969S8 whole entry): T2 sequence (whole entry)
Ki (Histone deacetylase 11),Ki (Histone deacetylase 2),Ki (Histone deacetylase 1),inhibition [1],Ki [2],Ki (Histone deacetylase 8),inhibition [3],inhibition [4],inhibition [5],inhibition [6],Ki [7],Ki [8],SMILES
> 5 µM,> 5 µM,> 5000 nM,< 50%,3.2 µM,> 5 µM,< 50%,–,–,–,–,–,CC(C)[C@H]1NC(=O)[C@@H](C)[C@@H](C/C=C\CCC(N)=O)NC(=O)[C@@H](Cc2ccccc2)NC(=O)[C@@H](C)NC1=O [AZUMAMIDE A]
–,–,0.002 nM,–,–,–,–,–,–,–,–,–,C/C=C1\NC(=O)[C@H]2CSSCC/C=C/[C@H](CC(=O)N[C@H](C(C)C)C(=O)N2)OC(=O)[C@H](C(C)C)NC1=O [ROMIDEPSIN]
–,–,–,< 50%,–,–,< 50%,< 50%,< 50%,< 50%,–,–,CC(C)[C@H]1NC(=O)[C@@H](C)[C@H](C/C=C\CCC(=O)O)NC(=O)[C@@H](Cc2ccccc2)NC(=O)[C@@H](C)NC1=O
> 5 µM,> 5 µM,> 5000 nM,< 50%,3.7 µM,–,< 50%,–,–,< 50%,–,–,C[C@@H]1C(=O)N[C@H](C)C(=O)N[C@H](C)C(=O)N[C@H](Cc2ccccc2)C(=O)N[C@@H]1C/C=C\CCC(N)=O [AZUMAMIDE D]
> 5 µM,3 µM,5000 nM,< 50%,3 µM,–,< 50%,–,–,< 50%,–,–,CC(C)[C@H]1NC(=O)[C@@H](C)[C@@H](C/C=C\CCC(N)=O)NC(=O)[C@@H](Cc2ccc(O)cc2)NC(=O)[C@@H](C)NC1=O [AZUMAMIDE B]
0.035 µM,0.04 µM,32 nM,–,0.014 µM,> 5 µM,–,–,–,–,2 µM,0.01 µM,CC(C)[C@H]1NC(=O)[C@@H](C)[C@@H](C/C=C\CCC(=O)O)NC(=O)[C@@H](Cc2ccc(O)cc2)NC(=O)[C@@H](C)NC1=O [AZUMAMIDE C]
–,–,–,< 50%,–,–,< 50%,< 50%,< 50%,< 50%,–,–,CC(C)[C@H]1NC(=O)[C@H](C)[C@@H](C/C=C\CCC(=O)O)NC(=O)[C@@H](Cc2ccccc2)NC(=O)[C@@H](C)NC1=O
0.06 µM,–,–,–,0.025 µM,4.4 µM,–,–,–,–,> 5 µM,0.02 µM,CC(C)[C@H]1NC(=O)[C@@H](C)[C@@H](C/C=C\CCC(=O)O)NC(=O)[C@@H](Cc2ccccc2)NC(=O)[C@@H](C)NC1=O [AZUMAMIDE E]
